The values below come from ChEMBL document CHEMBL1799926, “Applying the pro-drug approach to afford highly bioavailable antagonists of P2Y(14)” (Bioorg Med Chem Lett, 2011).

Molecules are shown by their SMILES. Bounds are passed on as bounds.

Series [1] in a line: Metabolic stability in whole blood after 1 hr.
Series [2] is described as follows: Binding affinity to chimpanzee P2Y14 receptor. More on the design: species or system Pan troglodytes.
Series [3] in a line: Oral bioavailability in mouse at 75 mg/kg bid. The format is ADME, organism-based. The following applies: in vivo.
A short description of series [4]: Half life in mouse at 75 mg/kg, po bid. More on the design: dose 75 mg/kg, route oral. The following applies: in vivo. The format is ADME, organism-based.
A short description of series [5]: Clearance in mouse at 75 mg/kg, po bid. The format is ADME, organism-based. More on the design: dose 75 mg/kg, route oral. Particulars: in vivo.
The next series has as its target Albumin (Homo sapiens, UniProt P02768). The experiment in a line: Binding affinity to 4.5 % human serum albumin.
Series [6] in a line: Binding affinity to chimpanzee P2Y14 receptor in presence of 2% human serum albumin. Set-up: species or system Pan troglodytes.
Series [7] is described as follows: Oral bioavailability in mouse at 50 mg/kg. Format: ADME, organism-based. Particulars: in vivo. Put shortly: (§1)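 Mice dosed orally at 50 mg/kg in 0.25% methocel. Plasma levels of the parent zwitterion were measured for both the parent and the ester prodrugs, giving AUC, 24 h concentration and clearance. For prodrugs, bioavailability is expressed as virtual F, based on parent-drug exposure.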

A short description of series [8]: Plasma concentration in mouse at 50 mg/kg, po after 24 hrs. Format: ADME, organism-based. Set-up: dose 50 mg/kg, route oral. Put shortly:
as §1

A short description of series [9]: (§2) AUC in mouse at 50 mg/kg, po after 24 hrs. Set-up: time < 24 hr, dose 50 mg/kg, route oral. Particulars: plasma. Format: ADME, organism-based, Plasma. Put shortly: as §1
The next series concerns Mus musculus. The series is described as §2. Format: ADME, organism-based, Plasma. More on the design: time < 24 hr, dose 50 mg/kg, route oral. The following applies: in vivo, 24 h. In short, it runs like this: as §1

Albumin, sequence (P02768 whole entry): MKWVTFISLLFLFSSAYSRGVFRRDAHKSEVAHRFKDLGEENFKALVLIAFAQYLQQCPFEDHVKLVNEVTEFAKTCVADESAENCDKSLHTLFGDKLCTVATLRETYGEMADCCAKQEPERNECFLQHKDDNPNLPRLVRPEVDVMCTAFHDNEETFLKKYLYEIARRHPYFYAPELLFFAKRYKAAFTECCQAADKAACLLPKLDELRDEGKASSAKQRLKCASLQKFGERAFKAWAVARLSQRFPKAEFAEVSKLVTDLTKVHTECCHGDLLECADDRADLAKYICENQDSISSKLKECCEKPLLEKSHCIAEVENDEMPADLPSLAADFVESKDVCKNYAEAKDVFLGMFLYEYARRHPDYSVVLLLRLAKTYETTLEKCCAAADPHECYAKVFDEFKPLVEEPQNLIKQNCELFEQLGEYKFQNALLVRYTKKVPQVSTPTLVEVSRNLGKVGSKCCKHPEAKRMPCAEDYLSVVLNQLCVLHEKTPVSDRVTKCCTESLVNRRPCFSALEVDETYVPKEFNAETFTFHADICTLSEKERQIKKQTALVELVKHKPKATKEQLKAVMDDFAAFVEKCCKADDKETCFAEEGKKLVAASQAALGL

`CC(OCC(=O)C(C)C)OC(=O)c1cc(-c2ccc(C3CCNCC3)cc2)c2ccc(-c3ccc(C(F)(F)F)cc3)cc2c1` (stereo not drawn): the Stability result in series [1] is listed as “Unstable”.
Same read-out and setting: the entry for `CN(C)CCOC(=O)c1cc(-c2ccc(C3CCNCC3)cc2)c2ccc(-c3ccc(C(F)(F)F)cc3)cc2c1` is “Unstable”.
Usually Ki stands for the dissociation constant of the complex between target and ligand, obtained from inhibition or displacement. Usually bioavailability stands for dose-corrected exposure relative to a reference, in per cent. A low value points to little systemic uptake. For orientation: half-life means the time in which the quantity being followed falls by half. A higher half-life goes with slow loss. The CL/F is clearance divided by bioavailability, as obtained after extravascular dosing. For `O=C(O)c1cc(-c2ccc([C@@H](O)C(F)F)cc2)c2ccc(-c3ccc(C(F)(F)F)cc3)cc2c1`, the Ki in [2] was determined as 4 nM; in [6], 1290 nM. For the same compound, the bioavailability in [3] amounted to 67%. This compound showed a half-life in series [4] of 180 min. The CL/F in series [5] came out at 1.6 mL/min/kg. This compound had an Activity on Albumin greater than 99%.
For orientation: AUC means the area under the concentration-time curve, a measure of exposure. A lower AUC goes with low exposure. In the case of `O=C(O)c1cc(-c2ccc(C3CCNCC3)cc2)c2ccc(-c3ccc(C(F)(F)F)cc3)cc2c1` [PPTN], the Ki in series [2] was 1.9 nM; in series [6] it was 35 nM. Further, the bioavailability in series [7] was determined as 5%. Moreover, the concentration at 24 h in series [8] worked out at 680 nM. The AUC at 24 h in [9] came to 23 µM·h.
With `CC(=O)OCOC(=O)c1cc(-c2ccc(C3CCNCC3)cc2)c2ccc(-c3ccc(C(F)(F)F)cc3)cc2c1`, the Stability result in series [1] is “Unstable”.
Take `CN(C)C(=O)COC(=O)c1cc(-c2ccc(C3CCNCC3)cc2)c2ccc(-c3ccc(C(F)(F)F)cc3)cc2c1`: the bioavailability in [7] turned out to be 67%. The compound further gave a concentration at 24 h in series [8] of 2280 nM. The AUC in the series on Mus musculus was 54 µM·h. Further, in series [1], the Stability entry is reported as “Unstable”.
